In data set [1] the test system is RAW264.7. Put plainly: Cytostatic activity against mouse RAW264.7 cells assessed as cell growth inhibition after 48 hrs by MTT assay. In kind it is cell-based. The settings on record: raw264.7, 48 h. The essentials:
(§1)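 RAW 264.7 cells seeded, cultured overnight, and the seeded cell number measured before treatment as control. Cells exposed to various concentrations for 48 h, then MTT at 0.5 mg/mL […]. Cells lysed in 2-propanol with 0.4% HCl; absorbance read at 610 nm. OD normalized to control; one-way ANOVA.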

In data set [2] the test system is Staphylococcus aureus. In words: Antibacterial activity against Staphylococcus aureus EMRSA-15 after 18 hrs by serial dilution method. It is filed as functional, organism-based. The essentials: (§2)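 Strains grown on nutrient agar for 24 h at 37 °C. Compounds dissolved in DMSO and diluted in Mueller–Hinton broth to a 512 μg/mL starting concentration, then serially diluted in MHB with 10 mg/L Mg2+ and 20 mg/L Ca2+. Final inoculum 5 × 10^5 cfu/mL; 18 h, 37 °C. MIC is the lowest concentration with no growth, confirmed by MTT colour change. DMSO at most 3.125% v/v; triplicate.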

Data set [3] concerns RAW264.7. In words: Antiinflammatory activity in mouse RAW264.7 cells assessed as inhibition of LPS-induced nitric oxide production at 10 ug/ml preincubated for 1 hr followed by LPS stimulation for 48 hrs by Griess assay. In kind it is functional, cell-based. In short, it runs like this:
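RAW 264.7 mouse macrophages in DMEM with 10% heat-inactivated FBS at 37 °C, 5% CO2. Compounds fixed at 10 μg/mL in Carbowax 400 (0.1% v/v final), added 1 h before 100 ng/mL LPS for 48 h. Nitrite in the supernatant measured by Griess reaction (540 nm) against a sodium nitrite standard curve. Controls: 0.1% Carbowax only.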
For orientation: Nitrite, measured by Griess reagent, commonly stands in for NO production.

Data set [4] deals with RAW264.7. Put plainly: Cytotoxicity against mouse RAW264.7 cells assessed as cell growth inhibition after 48 hrs by MTT assay. It is filed as cell-based. The settings on record: raw264.7, 48 h. The essentials:
as §1
For orientation: Tetrazolium assays rely on reduction of a dye to a coloured formazan, in cell work by metabolically active cells.

Data set [5] has as its system RAW264.7. In words: Antiinflammatory activity in mouse RAW264.7 cells assessed as inhibition of LPS-induced nitric oxide production preincubated for 1 hr followed by LPS stimulation for 48 hrs by Griess assay. In kind it is functional, cell-based. The essentials: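 Macrophage line RAW 264.7 pretreated 1 h with a range of concentrations (vehicle Carbowax 400, 0.1% v/v final), then given 100 ng/mL LPS for 48 h. Supernatant nitrite read by Griess reaction at 540 nm using a nitrite standard curve. NO normalized to Carbowax-only cells (100%); IC50 is the concentration giving 50% inhibition; four replicates, mean ± SD.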

For data set [6], the system named is Staphylococcus aureus. In words: Antibacterial activity against Staphylococcus aureus SA1199B after 18 hrs by serial dilution method. In kind it is functional, organism-based. In short, it runs like this:
as §2

The subject of data set [7] is Escherichia coli. Put plainly: Antibacterial activity against Escherichia coli NCTC 10418 after 18 hrs by serial dilution method. In kind it is functional, organism-based. In short, it runs like this: as §2
For data set [8], the system named is RAW264.7. Put plainly: Antiinflammatory activity in mouse RAW264.7 cells assessed as inhibition of LPS-induced nitric oxide production treated 1 hr before LPS challenge measured after 48 hrs by Griess reaction.

This note sets out measurements from ChEMBL document CHEMBL3813653, “Disulfides with Anti-inflammatory Activity from the Brown Alga Dictyopteris membranacea” (J Nat Prod, 2016).

Activity calls are given as the source filed them. The calls are words filed in the database; no cut-off is given here. A value given as a limit tells only on which side of the number the result lay.

As to `CCCCCCC1CC(=O)CCSS1` (configuration not stated), the “growth inhibition (GI)” value in data set [1] is given as “Toxic”. Further, the result in data set [2], in data set [6] and in data set [7] was inactive. Moreover, the inhibition result in data set [3] is “Active”. For the same compound, the GI in data set [4] was greater than 85 µM. In data set [5], the IC50 (in general, the midpoint of a concentration-inhibition curve) worked out at 14.2 µM.

For `CCCCCCCCC(=O)CCSSCCC(=O)CC(CCCCCC)SC` (configuration not stated), in data set [1], the “growth inhibition (GI)” value is reported as “Toxic”. In addition, the outcome in data set [2], in data set [6] and in data set [7] was inactive. Further, the inhibition result in data set [3] was “Active”. Besides, the GI in data set [4] is greater than 45 µM. Moreover, in data set [5], the IC50 was 3.8 µM.

Regarding `CCCCCC/C=C/C(=O)CCSSCCC(=O)/C=C/CCCCCC`, the result in data set [2], in data set [6] and in data set [7] was inactive.

In the case of `C=C([C@H]1CC[C@@](C)(O)[C@@H](Br)C1)[C@H]1[C@H](O)[C@@H]2[C@@H](CC[C@@]2(C)O)C1(C)C`, the IC50 in data set [8] stood at 2.2 µM.

As to `CCCCCC/C=C/C(=O)CCSSCCC(=O)CCCCCCCC`, the outcome in data set [2], in data set [6] and in data set [7] was inactive.

For `CCCCCC/C=C/C(=O)CCSSCCC(=O)CC(CCCCCC)SC` (configuration not stated), the outcome in data set [2], in data set [6] and in data set [7] was inactive.

Turning to `CCCCCCCCC(=O)CCSSCCC(=O)CCCCCCCC`, the result in data set [2], in data set [6] and in data set [7] was inactive.
